PREPL inhibitor = inhibits the human prolyl oligopeptidase-like enzyme; Q4J6C6; 320,000 compounds, 0.68% hits; recombinant PREPL, fluorescence polarization activity-based probe; inhibition, % at 5.96 µM; in the data active = inhibition above about 43%;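 also: 0% = enzyme with DMSO and 100% = wells lacking enzyme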
ALR H2O2 inh = human ALR oxidase inhibition via reduced H2O2; P55789; purified ALR, DTT oxidation, H2O2 HRP-luminol luminescence; inhibition, % (test concentration not listed); 290,000 compounds, 3.8% hits;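 active = mean replicate inhibition above about 79%, with every replicate also reaching it, limit read from the data; inconclusive = only one of the two criteria met; inactive = mean below limit and not every replicate reaching it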
Target sequence (P55789 whole entry, looked up): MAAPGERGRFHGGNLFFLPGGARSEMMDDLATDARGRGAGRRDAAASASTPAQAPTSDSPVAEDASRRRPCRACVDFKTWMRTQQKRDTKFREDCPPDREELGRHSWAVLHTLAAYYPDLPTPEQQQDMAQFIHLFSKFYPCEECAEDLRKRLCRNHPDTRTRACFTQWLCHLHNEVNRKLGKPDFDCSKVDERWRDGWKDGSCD
UBC13 polyUb = inhibitors of human UBC13 polyubiquitin chain formation; P61088; TR-FRET; inhibition, % at 20 µM; 330,000 compounds, 0.47% hits; AID 485273; in the data active = inhibition above about 45%, passing the limit was not always enough; inconclusive = no clear call, values can overlap the other calls
Target sequence (P61088 whole entry, looked up): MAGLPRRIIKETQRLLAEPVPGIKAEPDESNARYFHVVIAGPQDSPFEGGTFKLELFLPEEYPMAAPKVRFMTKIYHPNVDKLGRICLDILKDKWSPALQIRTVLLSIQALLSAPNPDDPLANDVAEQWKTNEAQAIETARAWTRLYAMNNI
RBBP9 inh = inhibitors of human serine hydrolase RBBP9. O75884. recombinant RBBP9, FP-Rh probe fluorescence polarization. inhibition, % at 7.94 µM. 220,000 compounds, 0.2% hits;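 active = inhibition above the campaign mean of all tested compounds plus 3 SD, cut at about 14% in these data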;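 also: plate controls were DMSO wells with RBBP9 for no effect and wells lacking RBBP9 protein for full effect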
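Measured by: FP readout at 525/598 nm; material: recombinant human RBBP9; also added: Serine-hydrolase probe FP-Rh, 375 nM pre-mixing; medium: Tris buffer pH 8.0, NaCl, Pluronic; replication: one well per compound; doses: one concentration, 7.94 µM nominal, 0.794% DMSO; timing: preincubation 30 min plus labeling 45 min at 25 °C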
Rin1 Abl inh = blocks binding of human Rin1 to Abl. 360,000 compounds, 0.4% hits. TR-FRET Rin1/Abl binding, biochemical. inhibition, % at 7.35 µM. AID 588664; in the data active = inhibition above about 5%, passing the limit was not always enough
SUMO HTRF inh = SUMOylation inhibition; AID 2006; HTRF SUMOylation assay, SAE1/SAE2 + UBC9, in vitro; 290,000 compounds, 0.36% hits; inhibition, % at 35 µM; in the data active = inhibition above about 50%, passing the limit was not always enough; inconclusive = no clear call, values can overlap the other calls
Target sequence (P63279 whole entry, looked up): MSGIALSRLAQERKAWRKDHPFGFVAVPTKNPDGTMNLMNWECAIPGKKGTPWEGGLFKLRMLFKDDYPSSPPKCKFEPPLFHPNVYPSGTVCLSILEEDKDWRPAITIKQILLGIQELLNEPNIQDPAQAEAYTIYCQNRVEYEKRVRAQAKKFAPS
* hit, by the source's call; ? = inconclusive; . = not tested or not shown. A selection: hits, their analogues and other compounds. The true share with any hit is near 4.3%.

SMILES	PREPL inhibitor	ALR H2O2 inh	UBC13 polyUb	RBBP9 inh	Rin1 Abl inh	SUMO HTRF inh
COc1cc(C(=O)Nc2ccc(C)c(S(=O)(=O)N(C)C)c2)ccc1OCC(=O)N1CCOCC1	4	-20	-2	.	4	.
CC(=O)c1ccc(N(CC(=O)NC2CCCC2)C(=O)c2ccc(C)s2)cc1	2	2	6	.	1	5
Oc1cccc(O)c1O	30	83*	7	.	.	.
O=C(c1cc(COc2c(F)cccc2F)on1)N(Cc1ccccc1)CC1CC1	-9	-1	2	.	2	-8
CC(C)NCc1c(O)c(Br)cc2oc3c(c12)CCCC3	.	.	.	1	-2	-4
O=C(c1cccc2nccnc12)N1CCCC(Nc2ccc(F)c(F)c2)C1 (stereo unspecified)	6	7	-15	.	2	10
O=C(CCCc1ccccc1)NCCc1ccc(F)cc1	1	.	-2	.	2	7
O=C(CNCc1cccs1)Nc1ccc(N2CCCCCC2)cc1	1	99*	2	5	-1	-20
O=C(NCc1csc(-c2cccs2)n1)C1CCCCC1	-1	-24	2	-2	4	17
COc1cccc(Oc2nnnn2-c2ccccc2)c1	-8	-15	-13	-6	-1	-5
CC(=O)c1ccc(OCC(=O)N2CCCC(Nc3ccc(C)c(C)c3)C2)cc1 (stereo unspecified)	5	85*	2	.	0	-13
COc1ccc(-c2cn[nH]c2-c2ccc(OC)cc2O)cc1	-12	97*	13	.	-1	-2
O=C1C2CCCN2C(=O)N1CCCN1CCN(c2cccc(Br)c2)CC1 (stereo unspecified)	14	85*	-6	.	3	10
CC1CC(C)CN(C(=O)c2ccc(-c3ccc([N+](=O)[O-])cc3)o2)C1 (stereo unspecified)	13	89*	2	.	-1	.
Cc1noc(C)c1C(=O)OC(C)C(=O)c1c[nH]c2ccccc12 (stereo unspecified)	.	.	.	.	-5	.
N#CCCN1C(=O)C2(OCCO2)c2ccccc21	4	.	7	.	3	6
Cc1cccc(Nc2nc(N)nc(CN3CCN(c4ccccc4)CC3)n2)c1	17	80*	-12	-4	-1	14
CCNC(=O)C1(C)CCCN(C(=O)c2nc3ccccc3s2)C1 (stereo unspecified)	.	.	.	.	-1	.
O=C(CCCc1c[nH]c2ccccc12)NCCc1c[nH]c2ccccc12	19	11	7	.	2	-6
CC(=O)Nc1cccc(C(=O)/C=C/c2cccs2)c1	-9	97*	.	-8	0	-22
COc1ccc(S(=O)(=O)N2CCCOC2CNC(=O)C(=O)NCc2ccncc2)cc1 (stereo unspecified)	-3	2	2	.	2	3
NNC(=O)c1cc2c(s1)-c1cc(Cl)ccc1SC2	2	-17	14	-17	2	21
CN1CCN(c2ccc(CNC(=O)C3Cc4c(-c5ccccc5Oc5ccccc5)ccnc4O3)cc2)CC1 (stereo unspecified)	.	.	.	.	-5	.
Cc1noc(C)c1CSc1nc2ccccc2[nH]1	1	99*	-2	-2	-1	-4
COC(=O)C1(Cc2ccc(O)cc2)OC(=O)C(O)=C1c1ccc(O)cc1 (stereo unspecified)	0	99*	-32	.	2	-18
SMILES	PREPL inhibitor	ALR H2O2 inh	UBC13 polyUb	RBBP9 inh	Rin1 Abl inh	SUMO HTRF inh
Cc1nn(CCc2n[nH]c(=S)n2C)c(C)c1Br	9	94*	-3	2	-1	4
Cc1ccc(CSc2nc3sc(C)c(C)c3c(=O)n2Cc2ccco2)cc1	0	97*	8	-8	-3	14
Cc1ccc(/C=C2\Oc3cc(OCC(=O)NN)ccc3C2=O)o1	.	-5	-6	.	1	59*
CCN(CC)C(=N)/C(C#N)=N/Nc1ccccc1	12	87*	1	11	-4	18
COC(=O)c1sccc1NC(=O)c1cc(C)on1	10	96*	13	-5	1	11
CCOC(Cn1ccc(=O)[nH]c1=O)OCC	-12	1	-3	-13	-1	-1
CCN(CC)C(=O)N1c2ccccc2Sc2ccccc21	-12	?	12	.	-3	-2
COc1ccc(C=Nc2ccc3[nH]ncc3c2)c(O)c1	0	90*	-5	-5	-6	56
CCOC(=O)C1=CCN(S(=O)(=O)c2ccc(C)cc2)C1c1ccc(C)cc1 (stereo unspecified)	.	.	.	.	3	.
CC1CCC(NC(=O)CC(NC(N)=O)c2ccccc2Cl)CC1 (stereo unspecified)	1	3	-6	.	-2	-8
Cc1cccc(NC(=O)/C(C#N)=C/c2cn(CC(=O)NCc3ccco3)c3ccccc23)c1C	-9	-5	-15	-12	0	58*
CCN(CCNCC(O)COc1ccccc1C(C)C)c1cccc(C)c1 (stereo unspecified)	13	99*	32	.	5	-10
O=C(CSc1nc(-c2cccs2)cc(C(F)(F)F)n1)Nc1cc(OCC(F)(F)C(F)F)cc([N+](=O)[O-])c1	9	-3	-33	-1	-5	-17
O=C(CNc1cccc2ccccc12)N/N=C/c1ccc(C(=O)O)cc1	12	.	-25	4	-3	77*
O=c1[nH]cnc2c1ccn2C1OC(CO)C(O)C1O (stereo unspecified)	.	.	.	.	-2	.
O=C(O)CC1CC(O)CCC1=O (stereo unspecified)	.	.	.	.	1	.
CCOC(=O)N1CCN(c2c(NCCCN(C)c3ccccc3)c(=O)c2=O)CC1	28	99*	-7	3	-1	2
Cc1nnc(SCC(=O)NNC(=O)c2ccccc2)n1Cc1ccccc1	10	-2	-14	.	-2	.
COc1ccc(-c2nc(CS(=O)(=O)CC(=O)NC3CCC(C)CC3)c(C)o2)cc1 (stereo unspecified)	-1	98*	-5	.	1	18
O=C(CSc1ccc(Cl)cc1)Nc1ccc(NC(=O)c2ccco2)cc1	-5	100*	0	1	0	-4
CC(C)Cn1c(/C=C/c2ccco2)nc2ccccc21	4	97*	-5	-4	-3	22
O=C1OC[C@@H]2CCCN2C(=O)[C@H](CC(=O)N(CCO)Cc2ccccc2)C/C=C\CC[C@H]1Cc1ccc(F)cc1	35	-14	12	.	3	.
O=C(CCn1c(=O)oc2cc(Cl)ccc21)Nc1ccc(O)cc1	2	98*	2	.	2	15
COc1cc(-c2noc(C)c2C(=O)N[C@@H](CO)Cc2ccccc2)cc(OC)c1OC	.	.	.	.	4	.
COc1ccc(N2CCN(C(=O)CNC(=O)Cc3ccccc3)CC2)cc1	5	79*	7	.	4	4
COC(=O)c1ccn(Cc2ccccc2Cl)n1	.	.	.	0	-2	12
N#CCC(=O)Nc1ccc(C(=O)Nc2cccnc2)cc1	13	100*	6	-7	-3	30

Assay outcomes deposited in PubChem BioAssay by several laboratories.
